Measured values reported in ChEMBL document CHEMBL3588757, “Structure-based design, synthesis and biological testing of piperazine-linked bis-epipodophyllotoxin etoposide analogs” (Bioorg Med Chem, 2015).

Columns and labels:
Format in all cases: functional
OVCAR-8 [1] = test: Cytotoxicity against human OVCAR8 cells assessed as cell growth at 50 uM by SRB assay; conditions: read-out: Activity
MDA-MB-435 [2] = test: Cytotoxicity against human MDA-MB-435 cells assessed as cell growth at 5 uM by SRB assay; conditions: read-out: Activity
A498 [3] = test: Cytotoxicity against human A498 cells assessed as cell growth at 0.5 uM by SRB assay; conditions: read-out: Activity
U-251 [4] = test: Cytotoxicity against human U251 cells by SRB assay
Outline: (§1)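 NCI-60 panel screen; 5-dose testing giving GI50 per cell line, plus a single 10 µM one-dose test. Method details not given beyond the NCI screen.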

HCT-15 = test: Cytotoxicity against human HCT15 cells assessed as cell growth at 50 uM by SRB assay; conditions: read-out: Activity
Outline: (§2)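 Measured in the NCI-60 human tumour cell line panel using five-dose testing. Growth was recorded at each dose for each cell line, and a GI50 was derived for each line.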

SK-MEL-28 [5] = test: Cytotoxicity against human SK-MEL-28 cells by SRB assay; outline: as §1
OVCAR-3 [6] = test: Cytotoxicity against human OVCAR3 cells by SRB assay; outline: as §1
M14 = test: Cytotoxicity against human M14 cells assessed as cell growth at 5 uM by SRB assay; conditions: read-out: Activity
LOX IMVI = test: Cytotoxicity against human LOXIMVI cells assessed as cell growth at 0.005 uM by SRB assay; conditions: read-out: Activity
UO-31 = test: Cytotoxicity against human UO31 cells assessed as cell growth at 0.05 uM by SRB assay; conditions: read-out: Activity
CCRF-CEM = test: Cytotoxicity against human CCRF-CEM cells assessed as cell growth at 0.05 uM by SRB assay; conditions: read-out: Activity
NCI-H522 = test: Cytotoxicity against human NCI-H522 cells assessed as cell growth at 0.5 uM by SRB assay; conditions: read-out: Activity
SK-MEL-28 [7] = test: Cytotoxicity against human SK-MEL-28 cells assessed as cell growth at 5 uM by SRB assay; conditions: read-out: Activity
NCI-H23 = test: Cytotoxicity against human NCI-H23 cells assessed as cell growth at 0.05 uM by SRB assay; conditions: read-out: Activity
A498 [8] = test: Cytotoxicity against human A498 cells assessed as cell growth at 0.005 uM by SRB assay; conditions: read-out: Activity
U-251 [9] = test: Cytotoxicity against human U251 cells assessed as cell growth at 0.5 uM by SRB assay; conditions: read-out: Activity
OVCAR-8 [10] = test: Cytotoxicity against human OVCAR8 cells assessed as cell growth at 5 uM by SRB assay; conditions: read-out: Activity
OVCAR-4 = test: Cytotoxicity against human OVCAR4 cells assessed as cell growth at 0.05 uM by SRB assay; conditions: read-out: Activity
KM12 = test: Cytotoxicity against human KM12 cells assessed as cell growth at 0.05 uM by SRB assay; conditions: read-out: Activity
BT-549 = test: Cytotoxicity against human BT549 cells assessed as cell growth at 0.005 uM by SRB assay; conditions: read-out: Activity
COLO 205 = test: Cytotoxicity against human COLO205 cells by SRB assay
IGROV-1 = test: Cytotoxicity against human IGROV1 cells by SRB assay; outline: as §1
SF-295 = test: Cytotoxicity against human SF295 cells assessed as cell growth at 0.05 uM by SRB assay; conditions: read-out: Activity
MDA-MB-468 = test: Cytotoxicity against human MDA-MB-468 cells assessed as cell growth at 5 uM by SRB assay; conditions: read-out: Activity
A549 = test: Cytotoxicity against human A549/ATCC cells assessed as cell growth at 0.5 uM by SRB assay; conditions: read-out: Activity
SK-MEL-2 = test: Cytotoxicity against human SK-MEL-2 cells by SRB assay; outline: as §1
NCI-H460 = test: Cytotoxicity against human NCI-H460 cells assessed as cell growth at 0.05 uM by SRB assay; conditions: read-out: Activity
UACC-62 [11] = test: Cytotoxicity against human UACC62 cells assessed as cell growth at 0.5 uM by SRB assay; conditions: read-out: Activity
MDA-MB-435 [12] = test: Cytotoxicity against human MDA-MB-435 cells assessed as cell growth at 0.5 uM by SRB assay; conditions: read-out: Activity
SF-539 = test: Cytotoxicity against human SF539 cells assessed as cell growth at 5 uM by SRB assay; conditions: read-out: Activity
UACC-62 [13] = test: Cytotoxicity against human UACC62 cells assessed as cell growth at 50 uM by SRB assay; conditions: read-out: Activity
MDA-MB-435 [14] = test: Cytotoxicity against human MDA-MB-435 cells by SRB assay; outline: as §1
ACHN = test: Cytotoxicity against human ACHN cells assessed as cell growth at 50 uM by SRB assay; conditions: read-out: Activity
OVCAR-3 [15] = test: Cytotoxicity against human OVCAR3 cells assessed as cell growth at 50 uM by SRB assay; conditions: read-out: Activity
MOLT-4 = test: Cytotoxicity against human MOLT4 cells assessed as cell growth at 50 uM by SRB assay; conditions: read-out: Activity
HL-60(TB) [16] = test: Cytotoxicity against human HL-60(TB) cells by SRB assay; outline: as §2
HL-60(TB) [17] = test: Cytotoxicity against human HL-60(TB) cells assessed as cell growth at 50 uM by SRB assay; conditions: read-out: Activity; outline: as §2
RXF 393 = test: Cytotoxicity against human RXF393 cells assessed as cell growth at 0.5 uM by SRB assay; conditions: read-out: Activity
SF-268 = test: Cytotoxicity against human SF268 cells assessed as cell growth at 5 uM by SRB assay; conditions: read-out: Activity
MCF7 = test: Cytotoxicity against human MCF7 cells assessed as cell growth at 0.05 uM by SRB assay; conditions: read-out: Activity
NCI-H226 = test: Cytotoxicity against human NCI-H226 cells assessed as cell growth at 0.005 uM by SRB assay; conditions: read-out: Activity
[18] = read-out: LC50 (the source's name)
[19] = read-out: pLC50 (the source's name) (converted)

With `COc1cc([C@@H]2c3cc4c(cc3[C@@H](NC(=O)CN3CCN(CCCCCCCCCCN5CCN(CC(=O)N[C@@H]6c7cc8c(cc7[C@@H](c7cc(OC)c(O)c(OC)c7)[C@H]7C(=O)OC[C@@H]76)OCO8)CC5)CC3)[C@H]3COC(=O)[C@H]23)OCO4)cc(OC)c1O` the growth at 50 µM (OVCAR-8 [1]) was -19%, the growth at 5 µM (MDA-MB-435 [2]) was -60% and the growth at 0.5 µM (A498 [3]) was 51%. For the same compound, the GI50 (U-251 [4]; read-out: GI50) was 0.532 µM, the CC50 (U-251 [4]; [18]) was 23.4 µM and the TGI (U-251 [4]; read-out: TGI) was 6.27 µM. For the same compound, the GI50 (U-251 [4]; read-out: pGI50 (converted)) was 0.537 µM, the CC50 (U-251 [4]; [19]) was 23.4 µM and the TGI (U-251 [4]; read-out: pTGI (converted)) was 6.31 µM. For the same compound, the growth at 50 µM (HCT-15) was -64%, the GI50 (SK-MEL-28 [5]; read-out: GI50) was 6.2 µM and the CC50 (SK-MEL-28 [5]; [18]) was 29.8 µM. For the same compound, the TGI (SK-MEL-28 [5]; read-out: TGI) was 13.6 µM, the GI50 (SK-MEL-28 [5]; read-out: pGI50 (converted)) was 6.17 µM and the CC50 (SK-MEL-28 [5]; [19]) was 29.5 µM. The TGI (SK-MEL-28 [5]; read-out: pTGI (converted)) was 13.5 µM, the GI50 (OVCAR-3 [6]; read-out: GI50) was 1.81 µM and the CC50 (OVCAR-3 [6]; [18]) was 49.9 µM. For the same compound, the TGI (OVCAR-3 [6]; read-out: TGI) was 13.8 µM, the GI50 (OVCAR-3 [6]; read-out: pGI50 (converted)) was 1.82 µM and the CC50 (OVCAR-3 [6]; [19]) was 50.1 µM. For the same compound, the TGI (OVCAR-3 [6]; read-out: pTGI (converted)) was 13.8 µM, the growth at 5 µM (M14) was -36% and the growth at 0.005 µM (LOX IMVI) was 86%. The growth at 0.05 µM (UO-31) was 85%, the growth at 0.05 µM (CCRF-CEM) was 62% and the growth at 0.5 µM (NCI-H522) was 14%. The growth at 5 µM (SK-MEL-28 [7]) was 64%, the growth at 0.05 µM (NCI-H23) was 81% and the growth at 0.005 µM (A498 [8]) was 73%. For the same compound, the growth at 0.5 µM (U-251 [9]) was 51%, the growth at 5 µM (OVCAR-8 [10]) was -28% and the growth at 0.05 µM (OVCAR-4) was 94%. The growth at 0.05 µM (KM12) was 91%, the growth at 0.005 µM (BT-549) was 94% and the GI50 (COLO 205; read-out: GI50) was 0.906 µM. For the same compound, the CC50 (COLO 205; [18]) was > 50 µM, the TGI (COLO 205; read-out: TGI) was 3.52 µM and the GI50 (COLO 205; read-out: pGI50 (converted)) was 0.912 µM. For the same compound, the CC50 (COLO 205; [19]) was > 50.1 µM, the TGI (COLO 205; read-out: pTGI (converted)) was 3.55 µM and the GI50 (IGROV-1; read-out: GI50) was 0.36 µM. For the same compound, the CC50 (IGROV-1; [18]) was > 50 µM, the TGI (IGROV-1; read-out: TGI) was 7.59 µM and the GI50 (IGROV-1; read-out: pGI50 (converted)) was 0.363 µM. For the same compound, the CC50 (IGROV-1; [19]) was > 50.1 µM, the TGI (IGROV-1; read-out: pTGI (converted)) was 7.59 µM and the growth at 0.05 µM (SF-295) was 88%. It also gave a growth at 5 µM (MDA-MB-468) of -29%, a growth at 0.5 µM (A549) of 9% and a GI50 (SK-MEL-2; read-out: GI50) of 3.96 µM. For the same compound, the CC50 (SK-MEL-2; [18]) was 41 µM, the TGI (SK-MEL-2; read-out: TGI) was 13.9 µM and the GI50 (SK-MEL-2; read-out: pGI50 (converted)) was 3.98 µM. It also gave a CC50 (SK-MEL-2; [19]) of 40.7 µM, a TGI (SK-MEL-2; read-out: pTGI (converted)) of 13.8 µM and a growth at 0.05 µM (NCI-H460) of 90%. It also gave a growth at 0.5 µM (UACC-62 [11]) of 81%, a growth at 0.5 µM (MDA-MB-435 [12]) of 39% and a growth at 5 µM (SF-539) of -88%. It also gave a growth at 50 µM (UACC-62 [13]) of -30%, a GI50 (MDA-MB-435 [14]; read-out: GI50) of 0.295 µM and a TGI (MDA-MB-435 [14]; read-out: TGI) of 1.23 µM. The GI50 (MDA-MB-435 [14]; read-out: pGI50 (converted)) was 0.295 µM, the TGI (MDA-MB-435 [14]; read-out: pTGI (converted)) was 1.23 µM and the growth at 50 µM (ACHN) was -87%. The growth at 50 µM (OVCAR-3 [15]) was -50%, the growth at 50 µM (MOLT-4) was -100% and the GI50 (HL-60(TB) [16]; read-out: GI50) was 0.113 µM. For the same compound, the CC50 (HL-60(TB) [16]; [18]) was > 50 µM, the TGI (HL-60(TB) [16]; read-out: TGI) was 0.901 µM and the GI50 (HL-60(TB) [16]; read-out: pGI50 (converted)) was 0.112 µM. For the same compound, the CC50 (HL-60(TB) [16]; [19]) was > 50.1 µM, the TGI (HL-60(TB) [16]; read-out: pTGI (converted)) was 0.891 µM and the growth at 50 µM (HL-60(TB) [17]) was -46%. For the same compound, the growth at 0.5 µM (RXF 393) was 71%, the growth at 5 µM (SF-268) was -34% and the growth at 0.05 µM (MCF7) was 61%. The growth at 0.005 µM (NCI-H226) was 92%.
